Bioassay records (PubChem)
MrgX1 agonist – human MrgX1 receptor agonism, primary screen; Q96LB2; MrgX1-HEK293 cells, Fluo-4 calcium fluorescence, agonist mode; stronger effect = higher value; AID 588627; 0.44% of 310,000 active; B-score at 10 µM;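 active means calcium response B-score plate-corrected fluorescence ratio at least 3 library SD, with starting fluorescence B-score inside 5 SD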
Target sequence (Q96LB2 whole entry, looked up): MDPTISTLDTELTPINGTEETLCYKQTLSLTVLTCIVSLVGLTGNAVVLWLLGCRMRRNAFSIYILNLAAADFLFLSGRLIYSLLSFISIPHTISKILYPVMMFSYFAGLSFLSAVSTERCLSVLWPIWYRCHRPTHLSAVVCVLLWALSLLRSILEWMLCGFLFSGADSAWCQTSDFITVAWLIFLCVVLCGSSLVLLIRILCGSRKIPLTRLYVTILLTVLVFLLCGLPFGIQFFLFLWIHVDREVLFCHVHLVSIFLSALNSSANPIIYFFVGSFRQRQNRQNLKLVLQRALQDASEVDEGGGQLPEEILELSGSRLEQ
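System – MrgX1-expressing HEK293 cells · Incubation – cells plated overnight, dye loaded 0.5 h 37 °C, 0.5 h room temperature · Technique – kinetic Fluo-4 NW fluorescence of intracellular calcium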
RGS4 block – inhibitors of human RGS4; P49798; HEK293 M3R/RGS4 inducible, Fluo-4 calcium flux; stronger effect = higher value; triggered by carbachol at its EC20; 0.45% of 310,000 active; B-score at 10 µM; AID 463165;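 active means B-score, a plate-corrected calcium signal, over three deviations above library mean, with baseline fluorescence within five deviations of library mean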;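 further: RGS4 expression induced by doxycycline in cells with stable M3 receptor; B-score is computed from the integrated fluorescence ratio over baseline after carbachol; higher B-score means a larger calcium signal and so more RGS4 inhibition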
Target sequence (P49798 whole entry, looked up): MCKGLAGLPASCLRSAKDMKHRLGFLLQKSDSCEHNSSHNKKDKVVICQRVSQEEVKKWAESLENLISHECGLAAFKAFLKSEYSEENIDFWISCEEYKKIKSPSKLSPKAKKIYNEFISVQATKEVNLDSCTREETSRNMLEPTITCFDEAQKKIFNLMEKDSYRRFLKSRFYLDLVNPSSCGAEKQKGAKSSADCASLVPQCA
MrgX1 allo act – allosterically activates human MrgX1 receptor signaling; Q96LB2; 0.63% of 310,000 active; MrgX1-HEK293, Fluo-4 calcium flux, FDSS; stronger effect = higher value; B-score at 10 µM;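 active means plate-corrected calcium response at least 3 library SD above typical, normal starting fluorescence, not activating the receptor alone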;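 further: compound read alongside a low EC10 to EC30 dose of BAM8-22 agonist; peak minus trough fluorescence over baseline measured at the second addition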
RGS4 pot – RGS4 potentiation or activation; HEK293 M3R/inducible RGS4, carbachol calcium flux Fluo4; stronger effect = lower value; B-score at 10 µM; 0.92% of 310,000 active; AID 463111;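 active means B-score of the integrated calcium signal more than 4 SD below the library mean, with starting fluorescence not abnormally high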;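 further: negative B-score means reduced calcium response which marks RGS4 activation or potentiation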
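System – HEK293 FlpIn-TREx cells, stable M3R, doxycycline-inducible RGS4 · Reagent – ECmax carbachol challenge · Times – compound preincubation 20 min at room temperature before agonist · Technique – Fluo4 fluorescence kinetic imaging of calcium · Measure – B score of integrated Fluo4 ratio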
MrgX1 antagonist – blocks BAM8-22 activation of human MrgX1 receptor | Q96LB2 | MRGX1-HEK293 calcium flux, Fluo-4, BAM8-22 antagonism; stronger effect = lower value | B-score at 10 µM | 1.3% of 310,000 active | AID 588676;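 active means calcium-response B-score plate-corrected more than 3 library SD below zero, starting fluorescence within 5 deviations, no agonist response on first addition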;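 further: peak minus trough fluorescence over baseline after final BAM8-22 challenge near maximal dose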
An asterisk follows results filed as active; i = inactive; . = no result given. Rows were chosen to be rich in hits. Some 3.5% of all compounds tested hit in one or more screens of this group.

SMILES | MrgX1 agonist | RGS4 block | MrgX1 allo act | RGS4 pot | MrgX1 antagonist
COc1ccc(C(=O)NNC(=S)NC(=O)c2cc(-c3ccccc3)nc3ccccc23)cc1 | i | i | i | i | -6.8*
O=C(Cc1ccccc1)NNC(=S)NC(=O)c1cccs1 | 60* | i | i | i | i
CCS(=O)(=O)N1Cc2ccccc2CC1C(=O)Nc1nccs1 (centres undefined) | i | i | i | i | i
CC(C)NC(=O)C1CCN(C(=O)c2cc3sccc3n2Cc2ccc(F)cc2)CC1 | i | i | i | i | i
COc1ccc(COCC(O)CN(Cc2ccco2)Cc2ccccc2O)cc1 (centres undefined) | i | i | i | i | i
Nc1ccc2c(c1)C(=O)c1ccccc1-2 | i | i | i | i | i
Cc1cccc(OCc2n(CC(=O)OC3CC(C)CCC3C(C)C)c3ccccc3[n+]2C)c1 (centres undefined) | i | i | i | -12* | -9.6*
Cn1c(=O)c([N+](=O)[O-])c(-n2cnc3ccccc32)c2ccccc21 | 27* | i | i | i | i
CC(C)NC[C@@H](O)c1ccc(O)c(O)c1 | 32* | i | i | i | i
CCOc1ccc(S(=O)(=O)Nc2ccc(C(=O)NCC3(N4CCCCC4)CCCCC3)cc2)cc1 | i | i | i | i | -9.8*
CN(C(=O)COC(=O)CCC(=O)c1ccc(Cl)cc1)c1c(N)n(Cc2ccccc2)c(=O)[nH]c1=O | i | i | i | i | i
Cc1ccc(N2C(=O)C3NN=C(C(=O)OCc4ccccc4)C3C2=O)cc1 (centres undefined) | i | i | i | i | i
Cc1csc(NC(=O)c2ccc(COc3ccccc3)o2)n1 | i | i | i | i | i
C=CCN(C#N)c1nc(OC)nc(N2CCCC2)n1 | i | i | i | i | i
CCCCSc1nnc(-c2ccc(C)cc2)n1C | i | i | i | i | i
O=C(O)c1ccc(CNC(=O)c2ccccc2NC(=O)c2ccc([N+](=O)[O-])cc2)cc1 | i | i | i | i | -4.9*
CCOC(=O)C1=NN(C(=O)c2cccc(Br)c2)C(O)(C(C)(C)C)C1 (centres undefined) | 96* | i | i | i | i
CCCCNc1c(-c2ccc(SC(C)CC)cc2)nc2ccccn12 (centres undefined) | i | i | i | -7.5* | i
Cc1ccoc1C(=O)NCCNc1ccc(Cl)cc1[N+](=O)[O-] | i | i | i | i | -5.1*
O=[N+]([O-])c1ccc(-c2nc(-c3cccs3)c(-c3cccs3)[nH]2)cc1 | i | i | i | -8.9* | i
CCOC(=O)C1=C(Cc2ccc(C)cc2)C(=O)c2ccccc2C1=O | 86* | i | i | i | i
CN1CCN(C2=Cc3ccccc3Sc3cc(F)c(Cl)cc32)CC1 | i | i | i | -10* | i
O=C1C(=Cc2cccs2)C(=O)c2ccccc21 | 32* | i | i | i | i
C/C(=N\O)C(C)(C)Nc1ccc(F)cc1 | i | i | i | i | i
COc1ccc(O)c(/C=N/Nc2nc(Nc3ccccc3)nc(-n3nc(C)cc3C)n2)c1 | i | i | i | -8.5* | i
SMILES | MrgX1 agonist | RGS4 block | MrgX1 allo act | RGS4 pot | MrgX1 antagonist
O=C1CCC[C@@H]2Cc3[nH]c4c(Cl)ccc(Cl)c4c3[C@@H]3CCN1[C@H]23 | i | i | i | i | i
CS(=O)(=O)c1ccc(C(=O)NCc2ccccc2F)cc1 | i | i | i | i | i
C/C(=N/Nc1ccc([N+](=O)[O-])cc1)c1c[nH]c2ccccc12 | i | i | i | i | -4.9*
Cc1cc2c(=O)[nH]cnc2s1 | i | i | i | i | i
Cc1cc(C)n(C(=O)c2c([N+](=O)[O-])c(C)nn2C)n1 | i | i | i | i | -7.7*
O=C(c1ccc(S(=O)(=O)Cc2cc(F)ccc2F)c([N+](=O)[O-])c1)N1CCCC1 | i | i | 7.2* | i | i
O=C(NCc1ccccc1Cl)C1CCC(=O)N(C2CC2)C1 (centres undefined) | i | i | i | i | i
Cc1ccc(C)c(N2CCN(C(=O)c3ccc(CS(=O)Cc4ccc(Cl)cc4)o3)CC2)c1 (centres undefined) | i | i | i | -8.5* | i
COC(=O)c1ccc(NC(=O)Nc2ccc([N+](=O)[O-])cc2)cc1 | i | i | i | i | -7.6*
CCc1ccc(Nc2n[n+](-c3ccccc3)c(-c3ccc(OCc4ccccc4)cc3)s2)cc1 | i | i | i | i | i
Cc1cc2oc(=O)cc(CN(C)Cc3ccccc3F)c2cc1Cl | i | i | i | -7* | i
Cc1ccccc1N1C(=O)C2C3C=CC(C2C1=O)N(C)C3=O (centres undefined) | i | i | i | i | i
CCNc1nc(NCC)nc(SCCOC(=O)c2ccccc2)n1 | 42* | i | i | i | i
CCCCCCn1c(COc2ccccc2F)nnc1SCC(=O)c1c(N)n(C)c(=O)n(C)c1=O | i | i | i | i | i
O=C(c1ccccc1Cl)N(Cc1ccc(Br)cc1)N1C(=O)CCCC1=O | i | i | i | i | i
COc1ccc(-c2cc(C(=O)Nc3ccccc3O)c3ccccc3n2)cc1OC | i | i | i | -7.3* | i
Clc1ccc(OCc2nc3ccccc3[nH]2)cc1 | i | i | i | i | i
Cc1ccc(CCSCC(=O)O)cn1 | i | i | i | i | i
COc1ccc(C(=O)NN2CCCCC2)cc1OC | i | i | i | i | -5*
COC(=O)c1ccc(NC(=O)c2cccc(C)c2[N+](=O)[O-])cc1 | i | i | i | i | -6.3*
